Measurements reported in ChEMBL document CHEMBL5678817, “FTBMT, a Novel and Selective GPR52 Agonist, Demonstrates Antipsychotic-Like and Procognitive Effects in Rodents, Revealing a Potential Therapeutic Agent for Schizophrenia” (J Pharmacol Exp Ther, 2017).
Calls of active or inactive are those of the source. The rule behind the calls is not given here.

What was measured:
[1] = target: T1, G protein-coupled receptor 52 (Rattus norvegicus) (UniProt A0A8I5ZQK1); assay: Agonist activity at GPR52 in rat Striatal neuron assessed as increase in CREB phosphorylation […] by Alphascreen assay; type: cell-based; conditions: filed as agonist
[2] = target: Matrilysin (Homo sapiens) (UniProt P09237); assay: Inhibition of MMP7 (unknown origin) at 10 uM relative to control
How it was run: (§1)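 Enzyme activity assays from the same 98-target biochemical panel. Single test concentration of 10 µM. Read-out is % inhibition of enzyme activity relative to control; negative percentages indicate activation of the enzyme.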

[3] = target: Prostaglandin G/H synthase 1 (Homo sapiens) (UniProt P23219); assay: Inhibition of COX-1 (unknown origin) at 10 uM relative to control
How it was run: (§2)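 Single-point screen at 10 μM across receptor, ion channel and enzyme binding or activity assays. Expressed as percent inhibition versus control; negative values denote stimulation.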

[4] = target: Kappa-type opioid receptor (Homo sapiens) (UniProt P41145); assay: Inhibition of opioid kappa receptor (unknown origin) at 10 uM relative to control
How it was run: (§3)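 Binding and enzyme panel run by an outside contractor against receptors, ion channels and enzymes. Each assay used a single 10 μM test concentration, and results are expressed as percent inhibition. A negative value means stimulation of receptor activity or activation of enzyme activity.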

[5] = target: Carbonic anhydrase 2 (Homo sapiens) (UniProt P00918); assay: Inhibition of Carbonic anhydrase II (unknown origin) at 10 uM relative to control; how it was run: as §2
Mus musculus [6] = assay: Antipsychotic activity in C57BL/6N mouse assessed as increase in c-fos mRNA expression at 3 to 100 mg/kg, po measured for 1 hr by qPCR analysis; type: functional, organism-based; conditions: dose 3-100 mg/kg
How it was run: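 Mice dosed orally at 3–100 mg/kg or vehicle. Tissues taken 1 h post-dose, NAc shell and striatum dissected, frozen on dry ice. IEG mRNA quantified by qPCR (absolute or ΔΔCt); n = 5–6; mean ± SEM.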

[7] = target: GABA-A receptor; anion channel (Homo sapiens) (UniProt P14867+P47870+P18507+P28472+P48169+Q99928+Q9UN88+P34903+O00591+O14764+Q8N1C3+P18505+P78334+P47869+P31644+Q16445); assay: Inhibition of GABA receptor (unknown origin) at 10 uM relative to control; type: protein-complex assay
How it was run: (§4)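 Part of a 98-target external biochemical selectivity panel that used radioligand/receptor binding-type assays. Compound tested once at 10 µM. Results are reported as % inhibition versus control; negative values mean stimulation of receptor activity.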

[8] = target: G protein-coupled receptor 52 (Rattus norvegicus, UniProt A0A8I5ZQK1); assay: Agonist activity at GPR52 in rat Striatal neuron assessed as increase in intracellular cAMP level […] by Alphascreen assay; type: cell-based
[9] = target: D(3) dopamine receptor (Homo sapiens) (UniProt P35462); assay: Inhibition of Dopamine D3 receptor (unknown origin) at 10 uM relative to control; how it was run: as §4
[10] = target: Xanthine oxidase (xanthine dehydrogenase/oxidase) (Homo sapiens, UniProt P47989); assay: Inhibition of Xanthine oxidase (unknown origin) at 10 uM relative to control; how it was run: as §3
[11] = target: Serotonin 2 (5-HT2) receptor (Homo sapiens) (UniProt P41595+P28223+P28335); assay: Inhibition of Serotonin 5-HT2 receptor (unknown origin) at 10 uM relative to control; type: protein assay; how it was run: as §4
[12] = target: Glutamate [NMDA] receptor (Homo sapiens) (UniProt Q05586+Q12879+Q13224+O15399+O60391+Q14957+Q8TCU5); assay: Inhibition of Glutamate NMDA receptor (unknown origin) at 10 uM in presence of glycine relative to control; type: protein-complex assay; how it was run: as §4
[13] = target: Beta-1 adrenergic receptor (Homo sapiens) (UniProt P08588); assay: Inhibition of Adrenergic beta1 receptor (unknown origin) at 10 uM relative to control; how it was run: as §2
Mus musculus [14] = assay: Antipsychotic activity in C57BL/6N mouse assessed as increase in c-fos positive cells in nucleus accumbens at 30 mg/kg, po measured for 2 hrs by immunohistochemistry analysis; type: functional, organism-based
Mus musculus [15] = assay: Antipsychotic activity in C57BL/6N mouse assessed as increase in c-fos positive cells in dorsolateral striatum at 30 mg/kg, po measured for 2 hrs by immunohistochemistry analysis; type: functional, organism-based
[16] = target: Serotonin 3 (5-HT3) receptor (Homo sapiens) (UniProt P46098+A5X5Y0+O95264+Q70Z44+Q8WXA8); assay: Inhibition of Serotonin 5-HT3 receptor (unknown origin) at 10 uM relative to control; type: protein-complex assay; how it was run: as §4
[17] = target: B1 bradykinin receptor (Homo sapiens) (UniProt P46663); assay: Inhibition of Bradykinin B1 receptor (unknown origin) at 10 uM relative to control; how it was run: as §2
Mus musculus [18] = assay: Antipsychotic activity in po dosed ICR mouse assessed as inhibition of MK-801-induced hyperactivity pretreated with compound for 1 hr followed by MK-801 addition and measured after 90 mins; type: functional, organism-based; conditions: dose 3-30 mg/kg, time 150.0 min
How it was run: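 Male ICR mice (7–8 weeks) habituated >60 min in individual cages with activity monitors. Oral dosing at 3–30 mg/kg or vehicle 60 min before MK-801 (0.2 mg/kg s.c.) or vehicle. Activity counted for 60 min pretreatment and 90 min after MK-801; n = 9–10.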

[19] = target: 5-hydroxytryptamine receptor 4 (Homo sapiens) (UniProt Q13639); assay: Inhibition of Serotonin 5-HT4 receptor (unknown origin) at 10 uM relative to control; how it was run: as §4
[20] = target: T1, G protein-coupled receptor 52 (Rattus norvegicus); assay: Agonist activity at GPR52 in rat Striatal neuron assessed as increase in Egr-2 mRNA expression by RT-PCR analysis; type: cell-based; conditions: filed as agonist
How it was run: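 Rat primary striatal neurons (E18–19), used at DIV 13–16. Treated in HBSS with 5 mM HEPES pH 7.5 and 0.5% fatty-acid-free BSA for 15 or 60 min at 37 °C. Cells were homogenized in RLT buffer and IEG mRNA was quantified by qPCR using absolute or ΔΔCt relative quantification.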

[21] = target: Coagulation factor X (Homo sapiens) (UniProt P00742); assay: Inhibition of factor Xa (unknown origin) at 10 uM relative to control; how it was run: as §3
[22] = target: Muscarinic acetylcholine receptor M1 (Homo sapiens) (UniProt P11229); assay: Inhibition of Muscarinic M1 receptor (unknown origin) at 10 uM relative to control; how it was run: as §4
[23] = target: Muscarinic acetylcholine receptor M3 (Homo sapiens) (UniProt P20309); assay: Inhibition of Muscarinic M3 receptor (unknown origin) at 10 uM relative to control; how it was run: as §4
Homo sapiens = species on record: Homo sapiens; assay: Inhibition of NA+/K+ ATPase (unknown origin) at 10 uM relative to control; how it was run: as §1
[24] = target: Mu-type opioid receptor (Homo sapiens) (UniProt P35372); assay: Inhibition of mu opioid receptor (unknown origin) at 10 uM relative to control; how it was run: as §3
[25] = target: B2 bradykinin receptor (Homo sapiens) (UniProt P30411); assay: Inhibition of Bradykinin B2 receptor (unknown origin) at 10 uM relative to control; how it was run: as §2
[26] = target: cAMP and cAMP-inhibited cGMP 3',5'-cyclic phosphodiesterase 10A (Homo sapiens) (UniProt Q9Y233); assay: Inhibition of PDE10A1 (unknown origin) at 10 uM relative to control; how it was run: as §1
cAMP and cAMP-inhibited cGMP 3',5'-cyclic phosphodiesterase 10A (Homo sapiens), sequence (Q9Y233 whole entry): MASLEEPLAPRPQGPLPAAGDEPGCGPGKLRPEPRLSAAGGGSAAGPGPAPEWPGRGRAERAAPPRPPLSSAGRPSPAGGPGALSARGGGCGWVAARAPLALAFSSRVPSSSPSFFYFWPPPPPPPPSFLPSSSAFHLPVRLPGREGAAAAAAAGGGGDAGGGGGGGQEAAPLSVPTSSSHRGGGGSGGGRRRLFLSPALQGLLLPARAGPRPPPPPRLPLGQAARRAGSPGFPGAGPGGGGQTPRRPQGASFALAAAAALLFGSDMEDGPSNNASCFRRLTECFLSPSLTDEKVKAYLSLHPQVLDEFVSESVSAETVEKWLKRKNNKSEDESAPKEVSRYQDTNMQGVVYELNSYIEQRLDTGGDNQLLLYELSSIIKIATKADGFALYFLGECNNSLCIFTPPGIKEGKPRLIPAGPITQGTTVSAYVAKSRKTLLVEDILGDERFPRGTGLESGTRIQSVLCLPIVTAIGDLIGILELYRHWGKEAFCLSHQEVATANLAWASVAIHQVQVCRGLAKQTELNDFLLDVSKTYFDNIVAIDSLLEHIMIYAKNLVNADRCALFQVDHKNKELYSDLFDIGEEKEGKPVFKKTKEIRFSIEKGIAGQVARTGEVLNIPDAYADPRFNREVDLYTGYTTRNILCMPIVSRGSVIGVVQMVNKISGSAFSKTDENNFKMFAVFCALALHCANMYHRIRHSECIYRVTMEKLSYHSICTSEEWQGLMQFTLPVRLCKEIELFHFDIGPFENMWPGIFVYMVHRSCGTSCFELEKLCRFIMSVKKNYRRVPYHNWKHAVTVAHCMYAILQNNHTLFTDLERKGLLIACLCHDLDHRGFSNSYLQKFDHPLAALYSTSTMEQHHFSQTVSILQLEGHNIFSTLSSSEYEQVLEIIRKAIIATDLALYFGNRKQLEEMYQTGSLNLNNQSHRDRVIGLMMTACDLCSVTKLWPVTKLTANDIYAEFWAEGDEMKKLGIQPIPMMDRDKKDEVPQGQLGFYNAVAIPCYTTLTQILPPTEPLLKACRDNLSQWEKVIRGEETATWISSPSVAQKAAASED

T1 sequence (A0A8I5ZQK1 as listed by the source): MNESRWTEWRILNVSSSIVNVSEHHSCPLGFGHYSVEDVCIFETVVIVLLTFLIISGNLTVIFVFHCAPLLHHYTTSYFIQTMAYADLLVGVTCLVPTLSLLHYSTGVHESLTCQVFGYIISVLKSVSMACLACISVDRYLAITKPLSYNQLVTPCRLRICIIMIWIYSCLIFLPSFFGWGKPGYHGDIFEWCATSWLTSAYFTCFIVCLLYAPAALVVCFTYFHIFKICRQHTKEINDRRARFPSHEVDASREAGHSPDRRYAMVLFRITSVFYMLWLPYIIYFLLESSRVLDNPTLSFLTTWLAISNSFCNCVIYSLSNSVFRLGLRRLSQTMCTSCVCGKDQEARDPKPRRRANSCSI
Mu-type opioid receptor (Homo sapiens), sequence (P35372 whole entry): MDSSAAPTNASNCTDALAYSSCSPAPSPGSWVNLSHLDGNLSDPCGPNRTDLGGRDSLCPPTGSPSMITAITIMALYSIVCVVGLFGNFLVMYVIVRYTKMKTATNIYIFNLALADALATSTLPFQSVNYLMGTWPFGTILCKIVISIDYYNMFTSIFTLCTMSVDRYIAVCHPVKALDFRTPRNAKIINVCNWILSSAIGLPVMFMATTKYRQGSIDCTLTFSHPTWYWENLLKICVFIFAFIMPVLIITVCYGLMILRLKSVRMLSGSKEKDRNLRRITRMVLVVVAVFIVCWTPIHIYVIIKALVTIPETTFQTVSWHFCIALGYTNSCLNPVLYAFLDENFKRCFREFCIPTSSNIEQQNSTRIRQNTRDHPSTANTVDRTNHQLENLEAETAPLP
B2 bradykinin receptor (Homo sapiens), sequence (P30411 whole entry): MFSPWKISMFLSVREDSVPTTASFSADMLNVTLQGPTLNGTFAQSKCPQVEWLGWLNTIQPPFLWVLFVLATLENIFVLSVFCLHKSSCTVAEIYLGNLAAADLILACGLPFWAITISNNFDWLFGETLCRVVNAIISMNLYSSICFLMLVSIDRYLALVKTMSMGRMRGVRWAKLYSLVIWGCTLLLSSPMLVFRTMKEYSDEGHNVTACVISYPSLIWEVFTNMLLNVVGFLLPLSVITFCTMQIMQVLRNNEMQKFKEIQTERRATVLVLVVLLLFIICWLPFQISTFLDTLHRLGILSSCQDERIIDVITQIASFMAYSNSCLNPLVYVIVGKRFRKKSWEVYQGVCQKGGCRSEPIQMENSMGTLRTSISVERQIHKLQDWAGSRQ
Muscarinic acetylcholine receptor M1 (Homo sapiens), sequence (P11229 whole entry): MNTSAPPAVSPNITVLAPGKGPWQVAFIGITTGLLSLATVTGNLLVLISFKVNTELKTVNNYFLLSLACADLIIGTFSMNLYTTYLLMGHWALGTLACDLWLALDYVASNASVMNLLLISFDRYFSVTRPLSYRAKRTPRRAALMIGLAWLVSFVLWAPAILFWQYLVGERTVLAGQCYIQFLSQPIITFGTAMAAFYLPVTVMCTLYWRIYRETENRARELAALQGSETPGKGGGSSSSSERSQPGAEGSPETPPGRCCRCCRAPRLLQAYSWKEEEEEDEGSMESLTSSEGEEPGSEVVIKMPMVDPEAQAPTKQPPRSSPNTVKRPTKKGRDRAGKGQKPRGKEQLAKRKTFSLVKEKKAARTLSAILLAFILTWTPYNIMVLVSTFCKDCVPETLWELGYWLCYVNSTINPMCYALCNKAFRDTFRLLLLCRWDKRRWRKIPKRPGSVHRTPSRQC
D(3) dopamine receptor (Homo sapiens), sequence (P35462 whole entry): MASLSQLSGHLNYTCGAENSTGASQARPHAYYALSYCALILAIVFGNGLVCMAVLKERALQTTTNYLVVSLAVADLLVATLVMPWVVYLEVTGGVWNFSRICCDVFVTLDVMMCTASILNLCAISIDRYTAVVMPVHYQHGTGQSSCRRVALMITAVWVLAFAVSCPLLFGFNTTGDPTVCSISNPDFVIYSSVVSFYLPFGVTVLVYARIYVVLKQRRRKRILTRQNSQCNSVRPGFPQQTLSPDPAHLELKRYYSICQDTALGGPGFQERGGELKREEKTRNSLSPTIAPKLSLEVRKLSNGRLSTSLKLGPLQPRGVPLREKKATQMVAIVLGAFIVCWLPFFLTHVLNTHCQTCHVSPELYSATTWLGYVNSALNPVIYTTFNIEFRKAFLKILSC
G protein-coupled receptor 52, sequence (A0A8I5ZQK1 whole entry): as the sequence (A0A8I5ZQK1 as listed by the source) above
Coagulation factor X (Homo sapiens), sequence (P00742 41-179 limits assumed): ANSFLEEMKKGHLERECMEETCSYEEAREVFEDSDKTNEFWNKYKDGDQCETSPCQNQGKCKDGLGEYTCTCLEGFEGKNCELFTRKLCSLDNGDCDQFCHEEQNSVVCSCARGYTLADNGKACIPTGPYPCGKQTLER
Coagulation factor X (Homo sapiens), sequence (P00742 235-488 limits assumed): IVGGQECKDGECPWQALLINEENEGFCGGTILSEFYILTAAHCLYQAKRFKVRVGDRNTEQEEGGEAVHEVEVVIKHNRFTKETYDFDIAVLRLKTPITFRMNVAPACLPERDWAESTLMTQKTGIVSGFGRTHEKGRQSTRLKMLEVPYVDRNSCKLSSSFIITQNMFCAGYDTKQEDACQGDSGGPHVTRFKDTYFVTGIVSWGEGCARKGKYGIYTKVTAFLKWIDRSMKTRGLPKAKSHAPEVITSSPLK
5-hydroxytryptamine receptor 4 (Homo sapiens), sequence (Q13639 whole entry): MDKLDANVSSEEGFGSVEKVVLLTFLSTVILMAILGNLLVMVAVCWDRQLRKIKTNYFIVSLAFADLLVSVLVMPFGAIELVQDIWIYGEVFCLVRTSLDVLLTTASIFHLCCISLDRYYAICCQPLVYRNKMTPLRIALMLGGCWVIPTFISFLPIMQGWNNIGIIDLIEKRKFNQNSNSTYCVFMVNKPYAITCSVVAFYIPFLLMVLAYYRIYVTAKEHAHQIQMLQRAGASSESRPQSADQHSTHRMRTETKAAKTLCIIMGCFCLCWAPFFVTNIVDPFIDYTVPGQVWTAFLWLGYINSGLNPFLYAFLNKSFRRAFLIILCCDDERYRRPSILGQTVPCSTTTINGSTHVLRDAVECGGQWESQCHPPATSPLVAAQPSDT
Prostaglandin G/H synthase 1 (Homo sapiens), sequence (P23219 whole entry): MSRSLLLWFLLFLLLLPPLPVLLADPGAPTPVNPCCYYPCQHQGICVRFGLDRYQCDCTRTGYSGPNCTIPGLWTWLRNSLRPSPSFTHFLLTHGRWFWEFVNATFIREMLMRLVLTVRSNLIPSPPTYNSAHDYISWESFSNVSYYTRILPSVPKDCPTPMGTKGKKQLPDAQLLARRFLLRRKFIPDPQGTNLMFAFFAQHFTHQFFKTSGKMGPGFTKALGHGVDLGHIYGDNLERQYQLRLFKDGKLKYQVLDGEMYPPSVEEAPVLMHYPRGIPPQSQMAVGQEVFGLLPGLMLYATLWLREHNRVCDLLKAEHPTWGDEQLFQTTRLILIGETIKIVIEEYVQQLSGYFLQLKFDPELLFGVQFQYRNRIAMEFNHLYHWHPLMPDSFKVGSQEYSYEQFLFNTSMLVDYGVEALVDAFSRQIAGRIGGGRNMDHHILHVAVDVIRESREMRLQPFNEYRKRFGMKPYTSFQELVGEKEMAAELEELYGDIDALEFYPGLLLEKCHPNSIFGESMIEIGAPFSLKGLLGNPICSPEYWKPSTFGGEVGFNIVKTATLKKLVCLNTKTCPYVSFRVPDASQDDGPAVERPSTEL
B1 bradykinin receptor (Homo sapiens), sequence (P46663 whole entry): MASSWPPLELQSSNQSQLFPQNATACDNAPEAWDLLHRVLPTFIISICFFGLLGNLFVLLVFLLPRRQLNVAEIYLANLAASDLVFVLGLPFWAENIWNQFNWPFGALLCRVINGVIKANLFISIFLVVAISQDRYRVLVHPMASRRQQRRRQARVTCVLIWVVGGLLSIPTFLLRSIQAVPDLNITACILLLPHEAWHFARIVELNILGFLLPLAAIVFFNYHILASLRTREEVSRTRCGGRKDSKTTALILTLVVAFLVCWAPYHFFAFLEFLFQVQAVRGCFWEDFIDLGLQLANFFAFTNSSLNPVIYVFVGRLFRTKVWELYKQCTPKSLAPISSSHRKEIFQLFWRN

## Cc1cc(-n2nc(Cc3cc(F)cc(C(F)(F)F)c3)nc2C)ccc1C(N)=O [TP-024]
[1]
  Activity: Active
[2]
  inhibition: 0%
[3]
  inhibition: -1%
[4]
  inhibition: -9%
[5]
  inhibition: 4%
Mus musculus [6]
  Activity: Active
[7]
  inhibition: 2%
[8]
  EC50: 151 nM
[9]
  inhibition: 8%
[10]
  inhibition at 10 µM: 10%
[11]
  inhibition: 14%
[12]
  inhibition: 3%
[13]
  inhibition: -1%
Mus musculus [14]
  Activity: Active
Mus musculus [15]
  Activity: inactive
[16]
  inhibition: 10%
[17]
  inhibition: -5%
Mus musculus [18]
  Activity: Dose-Dependent Effect
[19]
  inhibition: 4%
[20]
  Activity: Active
[21]
  inhibition: -4%
[22]
  inhibition: 4%
[23]
  inhibition: -6%
Homo sapiens
  inhibition: -2%
[24]
  inhibition: -10%
[25]
  inhibition: 16%
[26]
  inhibition: 0%
